Measurements as given in ChEMBL document CHEMBL1142980, “Quinols as novel therapeutic agents. 7.1 Synthesis of antitumor 4-[1-(arylsulfonyl-1H-indol-2-yl)]-4-hydroxycyclohexa-2,5-dien-1-ones by Sonogashira reactions” (J Med Chem, 2007).

What was measured:
HCT-116 = assay: Growth inhibition of human HCT116 cells after 72 hrs by MTT assay; format: functional, cell-based; settings: HCT-116, 72 h, read-out: LC50 (the source's name)
How it was run: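 Human cancer cells given 72 h continuous drug exposure, growth measured by MTT assay; part of a preliminary five-line screen (colon HCT-116, HT29; breast MCF-7, MDA 468; non-small cell lung A549).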

[1] = Growth inhibition of NCI60 cells; format: functional; settings: Homo sapiens; for CC50: read-out: LC50 (the source's name)
How it was run: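 Run in the NCI in vitro 60 human cancer cell line panel. Potency is given as mean GI50 and mean LC50 (µM) across the panel. Individual lines with LC50 below 1 µM are reported separately.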

CAKI-1 = assay: Growth inhibition of human CAKI1 cells after 72 hrs by MTT assay; format: functional; settings: CAKI-1, 72 h, read-out: LC50 (the source's name)
BT-549 = assay: Growth inhibition of human BT549 cells after 72 hrs by MTT assay; format: functional; settings: BT-549, 72 h, read-out: LC50 (the source's name)
[2] = Growth inhibition of human LOXIMV1 cells after 72 hrs by MTT assay; format: functional; settings: LOX IMV1, 72 h, read-out: LC50 (the source's name)
ACHN = assay: Growth inhibition of human ACHN cells after 72 hrs by MTT assay; format: functional; settings: read-out: LC50 (the source's name)
A498 = assay: Growth inhibition of human A498 cells after 72 hrs by MTT assay; format: functional; settings: A498, 72 h, read-out: LC50 (the source's name)
SK-MEL-5 = assay: Growth inhibition of human SKMEL5 cells after 72 hrs by MTT assay; format: functional; settings: SK-MEL-5, 72 h, read-out: LC50 (the source's name)

SMILES	CC50 (HCT-116) [nM]	GI50 [1] [nM]	CC50 [1] [nM]	CC50 (CAKI-1) [nM]	CC50 (BT-549) [nM]	CC50 [2] [nM]	CC50 (ACHN) [nM]	CC50 (A498) [nM]	CC50 (SK-MEL-5) [nM]
O=C1C=CC(O)(c2cc3ccccc3n2S(=O)(=O)c2ccccc2)C=C1	30	39	2950	50	–	–	–	–	–
O=C1C=CC(O)(c2cc3ccccc3n2S(=O)(=O)c2cccnc2)C=C1	290	410	14100	–	–	–	–	–	–
O=C1C=CC(O)(c2cc3ccccc3n2S(=O)(=O)c2ccc(CCC(=O)O)cc2)C=C1	–	2340	23400	–	–	–	–	–	–
COC(=O)CCc1ccc(S(=O)(=O)n2c(C3(O)C=CC(=O)C=C3)cc3ccc(F)cc32)cc1	720	500	10500	–	740	810	–	–	–
CN(C)c1cccc2c(S(=O)(=O)n3c(C4(O)C=CC(=O)C=C4)cc4ccccc43)cccc12	–	190	13200	–	–	–	410	60	–
O=C1C=CC(O)(c2cc3ccc(F)cc3n2S(=O)(=O)c2ccc(CCC(=O)O)cc2)C=C1	–	2500	29500	–	–	–	–	–	–
O=C1C=CC(O)(c2nc3ccccc3s2)C=C1	–	230	3390	–	–	–	–	–	–
Cc1ccc(S(=O)(=O)n2c(C3(O)C=CC(=O)C=C3)cc3ccncc32)cc1	< 10	170	5750	–	–	60	50	–	–
Cc1ccc(S(=O)(=O)n2c(C3(O)C=CC(=O)C=C3)cc3ccccc32)cc1	< 10	110	7240	–	–	< 10	40	–	–
O=C1C=CC(O)(c2cc3ccc(F)cc3n2S(=O)(=O)c2ccccc2)C=C1	–	16	2240	–	–	–	–	–	–
O=C1C=CC(O)(c2cc3cnccc3n2S(=O)(=O)c2ccccc2)C=C1	930	340	13800	470	–	–	–	–	–
CCOC(=O)Nc1ccc(S(=O)(=O)n2c(C3(O)C=CC(=O)C=C3)cc3ccccc32)cc1	295	190	7580	–	–	–	600	–	–
COC(=O)CCc1ccc(S(=O)(=O)n2c(C3(O)C=CC(=O)C=C3)cc3ccccc32)cc1	20	680	22900	–	–	–	–	–	600
